# Shown are actives, neighbours in structure and some others; about 4.2% of the full set was active somewhere.
# HDAC3 inh – human HDAC3 inhibition. inhibition, % at 8.3 µM. AID 2718. 320,000 tested, 0.15% active. recombinant HDAC3, fluorogenic peptide/trypsin coupled, fluorescence. O15379; in the data active means inhibition above about 26%, passing the limit was not always enough; inconclusive means no clear call, values can overlap the other calls
# AHR activator – human AHR activation | AHR-responsive luciferase reporter cells, luminescence | activation, % at 5 µM | 320,000 tested, 2.5% active; in the data active means activation above about 47%;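 further: 0% = vehicle wells and 100% = reference agonist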
# Target sequence (P35869 whole entry, looked up): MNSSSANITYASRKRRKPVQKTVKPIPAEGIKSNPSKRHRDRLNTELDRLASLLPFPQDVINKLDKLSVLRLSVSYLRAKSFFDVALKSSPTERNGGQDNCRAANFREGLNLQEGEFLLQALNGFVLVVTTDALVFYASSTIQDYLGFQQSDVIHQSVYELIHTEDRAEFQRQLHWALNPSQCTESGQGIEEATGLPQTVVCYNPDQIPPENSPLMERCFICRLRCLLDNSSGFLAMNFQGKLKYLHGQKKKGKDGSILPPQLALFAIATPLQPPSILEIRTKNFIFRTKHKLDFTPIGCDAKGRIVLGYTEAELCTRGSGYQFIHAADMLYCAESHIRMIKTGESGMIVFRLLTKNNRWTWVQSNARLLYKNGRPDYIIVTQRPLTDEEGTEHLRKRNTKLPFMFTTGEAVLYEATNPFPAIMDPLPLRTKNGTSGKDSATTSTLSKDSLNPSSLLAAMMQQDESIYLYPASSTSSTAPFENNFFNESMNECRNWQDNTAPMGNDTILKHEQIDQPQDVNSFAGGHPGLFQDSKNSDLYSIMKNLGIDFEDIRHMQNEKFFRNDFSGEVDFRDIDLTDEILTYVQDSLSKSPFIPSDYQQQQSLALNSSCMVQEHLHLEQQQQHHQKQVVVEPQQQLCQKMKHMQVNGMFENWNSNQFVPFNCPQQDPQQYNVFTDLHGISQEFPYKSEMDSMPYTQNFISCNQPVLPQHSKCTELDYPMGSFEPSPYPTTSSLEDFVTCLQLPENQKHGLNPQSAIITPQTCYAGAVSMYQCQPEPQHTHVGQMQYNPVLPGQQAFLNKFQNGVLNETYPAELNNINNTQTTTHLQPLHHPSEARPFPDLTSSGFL
# PfM18AAP inh – PfM18AAP enzyme inhibition | 290,000 tested, 1.2% active | recombinant PfM18AAP, H-Glu-NHMec fluorogenic cleavage | inhibition, % at 7.35 µM;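 active means inhibition above the campaign mean inhibition over all tested compounds plus 3 SD, cut at about 28% in these data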;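 further: 0% = plate median of test compound wells and 100% = 2 mM ZnCl2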
# Fh CTSL1 inh – blocks F. hepatica cathepsin L1 in PFM18AAP counter-screen | AID 1906 | 300,000 tested, 0.49% active | recombinant F. hepatica cathepsin L1, Z-Leu-Arg-MCA fluorescence | inhibition, % at 5.96 µM;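 active means inhibition above the mean of all tested compounds plus 3 SD, set per screening campaign, cut at about 17% in these data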;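 further: 0% = plate median of test compound wells and 100% = 1 µM Z-Phe-Ala-diazomethylketone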
# GAA850 FXN act – increases GAA850 frataxin promoter reporter activity; HEK293 lucGAA850 FXN promoter luciferase reporter, 24 h; percent of 10 µM SAHA response; 360,000 tested, 0.56% active; activation, % at 6 µM;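 active means activation above the average of all compounds screened plus 3 SD, cutoff fixed separately per campaign, cut at about 7.5% in these data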;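 further: 0% = DMSO wells and 100% = 10 µM SAHA wells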
# SENP1 FRET inh – inhibitors of human SENP1 SUMO protease catalytic domain; Q9P0U3; recombinant SENP1 catalytic domain, CyPet-SUMO1-YPet FRET cleavage; inhibition, % at 10 µM; 360,000 tested, 0.21% active; AID 624204;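 active means inhibition at least 30% at 10 µM, raw YFP signal under a set limit, fluorescence ratio 0.5 to 1.5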;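 further: 0% = enzyme with DMSO and 100% = no enzyme wells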
#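 Test system: recombinant human SENP1 catalytic domain, His6-tagged / Medium: pH 8 Tris buffer with EDTA, NaCl, BME, BSA, NP40, catalase / Also added: SUMO1 FRET substrate flanked by Cypet and Ypet, 25 nM / Times: 50 min reaction at room temperature / Signal: FRET, CFP and YFP emission / Control set: no-enzyme low control and enzyme-plus-DMSO high control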
# Starred values were filed as active, the others as inactive; u = inconclusive; x = no result given.
SMILES,HDAC3 inh,AHR activator,PfM18AAP inh,Fh CTSL1 inh,GAA850 FXN act,SENP1 FRET inh
CCc1nc2ccc(C(=O)Nc3ccc(C(=O)N(C)C)cc3)cn2c1N(C)CCCc1ccccc1,x,x,x,x,-1,-42
c1ccc(-c2noc(-c3ccc4ccccc4c3)n2)nc1,2,-18,-7,1,-15,3
COC(=O)c1c(NC(C)=O)sc(C(=O)N2CCOCC2)c1C,7,2,-14,2,-2,-1
COc1ccc2c(OC)cc(-c3ccccc3)nc2c1,-3,70*,2,1,-1,-2
CCC(=O)N(CCC(c1ccco1)c1ccccc1OC)Cc1cccs1 (stereo unspecified),11,0,-3,2,-3,-4
O=c1cc(-c2ccc(F)cc2F)[nH]c2ccccc12,-3,2,-1,-3,x,x
O=C(NC(=S)N1CCN(c2ccc(O)cc2)CC1)c1cccs1,x,1,31*,5,0,2
CC1(C(=O)NC2CCN(Cc3ccccc3)CC2)CCN1Cc1ccc2ccccc2c1 (stereo unspecified),x,x,x,x,-2,-1
COc1ccccc1-c1nnc2n1N=C(c1ccc(O)c(O)c1)CS2,13,15,69*,-5,3,2
CCC(C)(C)c1ccc(OCCCC[n+]2ccc(C)cc2)c(C(C)(C)CC)c1,34*,-4,-8,8,x,x
Oc1ccc(C=Nc2ccccc2-c2nc3ccccc3[nH]2)c(O)c1,-143,95*,12,4,2,-8
CN1N=C2c3ccccc3CCCC2C1c1ccc(F)cc1 (stereo unspecified),-3,49*,7,4,2,1
CCc1ccc2nc(SCC(=O)N3CCCCC3)c(C#N)cc2c1,1,8,0,-1,5,-2
COc1ccc(NC(=O)c2ccco2)cc1NC(=O)c1ccc(Br)o1,-1,58*,4,3,0,0
O=C(Nc1nc2ccccc2[nH]1)Nc1ccccc1F,2,48*,-7,-1,2,-2
Oc1ccc(Br)cc1/C=N/n1c(-c2ccccc2)n[nH]c1=S,3,8,1,-2,1,-28
Cc1cc(C)c2c(c1)/C(=C/C(=O)c1ccc(Br)s1)C(=O)N2,10,9,5,-2,1,0
O=C(O)c1ccc(N/N=C/c2cccc3cccnc23)cc1,13,20,-9,6,7,-38
CC1CCCCC1NC(=O)COC(=O)CNC(=O)c1cccc(F)c1 (stereo unspecified),-2,0,-4,22*,1,0
CN1CCN(c2ccc(CNS(=O)(=O)c3ccsc3)cc2)CC1,1,0,-9,-1,-1,-1
O=C1CCC([N+](=O)[O-])C(C2CC=CCC2)N1 (stereo unspecified),-6,0,x,1,1,2
C#CCn1cc(Cl)cc(C(=O)Nc2ccccc2)c1=O,-4,62*,-1,4,0,-13
CCC(NC(=O)c1ccccc1NC(=O)C(C)(C)C)C(=O)N1CC(C)OC(C)C1 (stereo unspecified),4,2,x,x,1,-1
Cc1c(Cl)cccc1NC(=O)Nc1cccnc1,-1,38,-5,3,2,1
Cc1c(/C=N/NC(=O)c2cc(C(C)(C)C)[nH]n2)c2ccccc2n1C,-2,73*,-4,-3,1,0
SMILES,HDAC3 inh,AHR activator,PfM18AAP inh,Fh CTSL1 inh,GAA850 FXN act,SENP1 FRET inh
CS(=O)(=O)N(CC(=O)Nc1ccc2c(c1)OCO2)Cc1ccc(Cl)cc1,4,65*,2,9,3,-4
COc1cc(C2/C(=C(\O)c3ccc4c(c3)OCCO4)C(=O)C(=O)N2c2nnc(C)s2)cc(OC)c1OC (stereo unspecified),-1,2,-1,-2,1,24
O=C(Nc1nc2ccccc2[nH]1)c1cccc(Br)c1,6,57*,-1,-1,3,0
CN(C)/C=C/C(=O)c1cnc(-c2cccc(Cl)c2)s1,-2,4,6,4,3,-9
Cn1c(CNC(=O)c2ccccc2F)cc2ccccc21,-13,50*,-12,6,3,0
Cc1nc2c(OCc3ccc(C#N)cc3)cccn2c1N(C)C(=O)CCC1CCCC1,x,x,x,x,1,1
Cc1ccc2c(c1)[nH]c1c(=O)n(Cc3ccccn3)cnc12,-4,49*,-12,0,4,-1
COCc1cc(C)nc2sc(C(=O)Nc3nccs3)c(N)c12,-6,12,8,2,2,-41
O=c1[nH]c(CSc2nc3ccccc3s2)nc2cc(Cl)ccc12,-7,53*,8,-5,x,x
COc1ccc(S(=O)(=O)NCCCn2ccnc2)cc1Cl,-3,5,-1,0,0,1
COc1ccc(OC)c(C2CC(=O)N3CN(c4ccccc4F)CSC3=C2C#N)c1 (stereo unspecified),u,-1,28*,0,-2,-9
Oc1ccc(C2C[C@H]3CC[C@@H]2C3)cc1O (stereo partly specified),5,2,83*,6,2,-1
NS(=O)(=O)c1ccc(CCNC(=O)Cc2ccc(Cl)cc2)cc1,2,3,-4,-2,2,10
Cc1ccc(NC(=O)NC(=O)CN2CCC(C(N)=O)CC2)c(C)c1,4,5,x,x,6,3
COc1cc(/C=C2/SC(=O)NC2=O)ccc1OC(=O)c1ccco1,-3,-1,-8,3,-1,5
CC(C)(C)c1ccc(-c2nnc(N)s2)cc1,1,63*,-7,-6,6,-4
O=C(NNC(=O)c1cc2ccccc2oc1=O)c1ccccc1,-12,-2,25,-1,2,3
O=C(/C=C1\NCC2c3ccccc3CCN2C1=O)c1ccccc1 (stereo unspecified),2,62*,-15,1,1,-23
Cc1cc(NCc2ccccn2)n2ncc(-c3ccc(Cl)cc3)c2n1,-7,76*,-15,0,2,0
CCN1CCN(C(=O)c2cc3cc(F)ccc3[nH]2)CC1,1,65*,-9,-3,2,0
CCc1nnc(SCC(=O)Nc2ccc3c(c2)OCO3)n1CC,-2,50*,0,0,0,2
O=S(=O)(NCc1csc(-c2cccnc2)n1)c1cccs1,-2,19,-7,4,3,-10
CCOc1ccc(NC(=S)Nc2cc(C)[nH]n2)cc1,-1,13,6,-3,2,4
COc1ccc(-c2oc(=O)c3cc(OC)c(OC)cc3c2C#CC2(O)CCCCC2)cc1,0,10,x,x,-1,-55
Cc1cccc(-c2nc(-c3ccncc3)no2)c1,-1,4,-11,6,3,0
CC(=O)c1cccc(Nc2nc(-c3sc(C)nc3C)cs2)c1,3,-2,-3,5,4,1
COc1cc(-c2nnn(CC(=O)N3CCOCC3)n2)cc(OC)c1OC,5,0,1,30*,-3,3
